What was measured:
Type in all cases: functional
SK-OV-3 = experiment: Growth inhibition of human SK-OV-3 cells assessed as cell growth at 0.1 uM incubated for 48 hrs by sulforhodamine B assay relative to control; conditions: read-out: Activity
Hs-578T [1] = experiment: Growth inhibition of human Hs-578T cells assessed as cell growth at 1 uM incubated for 48 hrs by sulforhodamine B assay relative to control; conditions: read-out: Activity
OVCAR-4 = experiment: Growth inhibition of human OVCAR-4 cells assessed as cell growth at 0.1 uM incubated for 48 hrs by sulforhodamine B assay relative to control; conditions: read-out: Activity
OVCAR-3 = experiment: Growth inhibition of human OVCAR-3 cells assessed as cell growth at 0.1 uM incubated for 48 hrs by sulforhodamine B assay relative to control; conditions: read-out: Activity
Hs-578T [2] = experiment: Growth inhibition of human Hs-578T cells incubated for 48 hrs by sulforhodamine B assay
Procedure, shortened: (§1)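 NCI60 panel at the NCI Developmental Therapeutics Program. Only compounds active in the 10 µM screen went to dose-response testing. GI50, the concentration giving 50% of maximal inhibition of proliferation, and TGI, the concentration giving total growth inhibition, were derived from the dose-response curves.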

SW-620 [3] = experiment: Growth inhibition of human SW-620 cells assessed as cell growth at 100 uM incubated for 48 hrs by sulforhodamine B assay relative to control; conditions: read-out: Activity
KM12 = experiment: Growth inhibition of human KM12 cells incubated for 48 hrs by sulforhodamine B assay; procedure, shortened: as §1
DU-145 [4] = experiment: Growth inhibition of human DU-145 cells incubated for 48 hrs by sulforhodamine B assay
Procedure, shortened: (§2)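 NCI Developmental Therapeutics Program NCI60 panel. Compounds that were active in the 10 µM one-dose screen went on to dose–response testing. Growth at each concentration is expressed relative to untreated control (100%). GI50 (concentration giving 50% of maximal inhibition of proliferation) and TGI (concentration giving total growth inhibition) were derived from the curves.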

T47D = experiment: Growth inhibition of human T47D cells assessed as cell growth at 100 uM incubated for 48 hrs by sulforhodamine B assay relative to control; conditions: read-out: Activity
NCI-H460 = experiment: Growth inhibition of human NCI-H460 cells assessed as cell growth at 0.1 uM incubated for 48 hrs by sulforhodamine B assay relative to control; conditions: read-out: Activity
MDA-MB-231 = experiment: Growth inhibition of human MDA-MB-231 cells assessed as cell growth at 100 uM incubated for 48 hrs by sulforhodamine B assay relative to control; conditions: read-out: Activity
HOP-62 [5] = experiment: Growth inhibition of human HOP-62 cells assessed as cell growth at 100 uM incubated for 48 hrs by sulforhodamine B assay relative to control; conditions: read-out: Activity
IGROV-1 = experiment: Growth inhibition of human IGROV-1 cells incubated for 48 hrs by sulforhodamine B assay; procedure, shortened: as §1
A549 [6] = experiment: Growth inhibition of human A549/ATCC cells assessed as cell growth at 100 uM incubated for 48 hrs by sulforhodamine B assay relative to control; conditions: read-out: Activity; procedure, shortened: as §2
MDA-MB-435 = experiment: Growth inhibition of human MDA-MB-435 cells assessed as cell growth at 0.1 uM incubated for 48 hrs by sulforhodamine B assay relative to control; conditions: read-out: Activity
NCI/ADR-RES = experiment: Growth inhibition of human NCI/ADR-RES cells assessed as cell growth at 100 uM incubated for 48 hrs by sulforhodamine B assay relative to control; conditions: read-out: Activity
SNB-19 = experiment: Growth inhibition of human SNB-19 cells assessed as cell growth at 1 uM incubated for 48 hrs by sulforhodamine B assay relative to control; conditions: read-out: Activity
SW-620 [7] = experiment: Growth inhibition of human SW-620 cells assessed as cell growth at 1 uM incubated for 48 hrs by sulforhodamine B assay relative to control; conditions: read-out: Activity
SK-MEL-5 = experiment: Growth inhibition of human SK-MEL-5 cells incubated for 48 hrs by sulforhodamine B assay
Procedure, shortened: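 NCI DTP 60-line human tumour panel. Dose-response curves were run only for ligands active in the initial 10 µM screen. GI50 (concentration giving 50% of maximal inhibition of proliferation) and TGI (concentration giving total growth inhibition) were derived from these curves.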

CAKI-1 = experiment: Growth inhibition of human CAKI-1 cells assessed as cell growth at 100 uM incubated for 48 hrs by sulforhodamine B assay relative to control; conditions: read-out: Activity; procedure, shortened: as §2
MOLT-4 = experiment: Growth inhibition of human MOLT-4 cells assessed as cell growth at 0.1 uM incubated for 48 hrs by sulforhodamine B assay relative to control; conditions: read-out: Activity
OVCAR-5 = experiment: Growth inhibition of human OVCAR-5 cells assessed as cell growth at 0.01 uM incubated for 48 hrs by sulforhodamine B assay relative to control; conditions: read-out: Activity
Malme-3M [8] = experiment: Growth inhibition of human Malme-3M cells assessed as cell growth at 100 uM incubated for 48 hrs by sulforhodamine B assay relative to control; conditions: read-out: Activity
TK-10 [9] = experiment: Growth inhibition of human TK-10 cells assessed as cell growth at 0.01 uM incubated for 48 hrs by sulforhodamine B assay relative to control; conditions: read-out: Activity
NCI-H226 = experiment: Growth inhibition of human NCI-H226 cells incubated for 48 hrs by sulforhodamine B assay; procedure, shortened: as §1
ACHN = experiment: Growth inhibition of human ACHN cells assessed as cell growth at 0.1 uM incubated for 48 hrs by sulforhodamine B assay relative to control; conditions: read-out: Activity
A549 [10] = experiment: Growth inhibition of human A549/ATCC cells assessed as cell growth at 0.01 uM incubated for 48 hrs by sulforhodamine B assay relative to control; conditions: read-out: Activity; procedure, shortened: as §2
HOP-62 [11] = experiment: Growth inhibition of human HOP-62 cells assessed as cell growth at 0.1 uM incubated for 48 hrs by sulforhodamine B assay relative to control; conditions: read-out: Activity
BT-549 = experiment: Growth inhibition of human BT-549 cells assessed as cell growth at 100 uM incubated for 48 hrs by sulforhodamine B assay relative to control; conditions: read-out: Activity
HOP-92 [12] = experiment: Growth inhibition of human HOP-92 cells assessed as cell growth at 0.1 uM incubated for 48 hrs by sulforhodamine B assay relative to control; conditions: read-out: Activity
DU-145 [13] = experiment: Growth inhibition of human DU-145 cells assessed as cell growth at 1 uM incubated for 48 hrs by sulforhodamine B assay relative to control; conditions: read-out: Activity; procedure, shortened: as §2
HOP-92 [14] = experiment: Growth inhibition of human HOP-92 cells assessed as cell growth at 100 uM incubated for 48 hrs by sulforhodamine B assay relative to control; conditions: read-out: Activity
Malme-3M [15] = experiment: Growth inhibition of human Malme-3M cells assessed as cell growth at 1 uM incubated for 48 hrs by sulforhodamine B assay relative to control; conditions: read-out: Activity
TK-10 [16] = experiment: Growth inhibition of human TK-10 cells assessed as cell growth at 1 uM incubated for 48 hrs by sulforhodamine B assay relative to control; conditions: read-out: Activity
M14 = experiment: Growth inhibition of human M14 cells assessed as cell growth at 1 uM incubated for 48 hrs by sulforhodamine B assay relative to control; conditions: read-out: Activity
[17] = read-out: LC50 (the source's name)

Cc1cccc(NC(=O)c2sc3nc4c(cc3c2N)C(=O)CCC4)c1
growth at 0.1 µM (SK-OV-3): 73% | growth at 1 µM (Hs-578T [1]): 11% | growth at 0.1 µM (OVCAR-4): 82% | growth at 0.1 µM (OVCAR-3): 81% | GI50 (Hs-578T [2]): 0.256 µM | TGI (Hs-578T [2]): 40.9 µM | CC50 (Hs-578T [2]; [17]): > 100 µM | growth at 100 µM (SW-620 [3]): 3% | GI50 (KM12): 0.21 µM | LC50 (KM12): > 100 µM | TGI (KM12): > 100 µM | GI50 (DU-145 [4]): 0.285 µM | TGI (DU-145 [4]): ≥ 100 µM | CC50 (DU-145 [4]; [17]): ≥ 100 µM | growth at 100 µM (T47D): -2% | growth at 0.1 µM (NCI-H460): 83% | growth at 100 µM (MDA-MB-231): 21% | growth at 100 µM (HOP-62 [5]): 1% | GI50 (IGROV-1): 0.662 µM | LC50 (IGROV-1): > 100 µM | TGI (IGROV-1): ≥ 100 µM | growth at 100 µM (A549 [6]): 19% | growth at 0.1 µM (MDA-MB-435): 4% | growth at 100 µM (NCI/ADR-RES): -3% | growth at 1 µM (SNB-19): 33% | growth at 1 µM (SW-620 [7]): 19% | GI50 (SK-MEL-5): 0.169 µM | LC50 (SK-MEL-5): > 100 µM | TGI (SK-MEL-5): ≥ 100 µM | growth at 100 µM (CAKI-1): -22% | growth at 0.1 µM (MOLT-4): 95% | growth at 0.01 µM (OVCAR-5): 96% | growth at 100 µM (Malme-3M [8]): -16% | growth at 0.01 µM (TK-10 [9]): 91% | GI50 (NCI-H226): 1.09 µM | TGI (NCI-H226): > 100 µM | CC50 (NCI-H226; [17]): > 100 µM | growth at 0.1 µM (ACHN): 91% | growth at 0.01 µM (A549 [10]): 92% | growth at 0.1 µM (HOP-62 [11]): 69% | growth at 100 µM (BT-549): -11% | growth at 0.1 µM (HOP-92 [12]): 69% | growth at 1 µM (DU-145 [13]): 3% | growth at 100 µM (HOP-92 [14]): -40% | growth at 1 µM (Malme-3M [15]): 36% | growth at 1 µM (TK-10 [16]): 45% | growth at 1 µM (M14): 11%
